What was measured:
[1] = system: patients with refractory metastatic solid tumors; assay: Response to therapy; format: in vivo, human; conditions: of 12 patients with SD
In short: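 Patients with refractory metastatic solid tumors received oral test compound once daily (5–40 mg/day dose escalation), taken with water after overnight fasting. Dosing was initially continuous over 28-day cycles, then amended to 21 days on and 7 days off. Treatment continued until progression or toxicity. Measurable disease was assessed by RECIST, with radiographic studies at end of cycle 3 and every other cycle thereafter.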

[2] = system: patients with advanced refractory solid tumors; assay: Toxicity assessment; format: in vivo, human

## (α -(3-aminophthalimido) glutarimide) [lenalidomide]
[1]
  patients with stable disease who had prostate cancer: 9
[2]; continuous doses, 4 out of 15 patients
  patients with dose reductions: 27%
[2]; continuous dosing (n=15)
  Anemia, Grade 3, number of patients: 1
  Constipation, Grade 1, number of patients: 2
  Constipation, Grade 2, number of patients: 1
  Diarrhea, Grade 1, number of patients: 4
  Dizziness, Grade 1, number of patients: 3
  Dizziness, Grade 2, number of patients: 1
  Fatigue, Grade 1, number of patients: 4
  Fatigue, Grade 2, number of patients: 1
  Flatulence, Grade 1, number of patients: 3
  Hypotension, Grade 1, number of patients: 2
  Hypotension, Grade 3, number of patients: 1
  Nausea, Grade 1, number of patients: 4
  Neuropathic Sensory, Grade 1, number of patients: 4
  Neutropenia, Grade 1, number of patients: 1
  Neutropenia, Grade 2, number of patients: 3
  Neutropenia, Grade 3, number of patients: 2
  Pleural effusion, Grade 1, number of patients: 2
  Pruritus, Grade 1, number of patients: 5
  Pruritus, Grade 2, number of patients: 1
  Rash/desquamation, Grade 1, number of patients: 4
  SGPT, Grade 2, number of patients: 2
  Thrombosis, Grade 3, number of patients: 2
[2]; intermittent dose (n=35)
  Anemia, Grade 1, number of patients: 1
  Anemia, Grade 2, number of patients: 1
  Anemia, Grade 3, number of patients: 1
  Anorexia, Grade 1, number of patients: 3
  Anorexia, Grade 2, number of patients: 1
  Constipation, Grade 1, number of patients: 4
  Constipation, Grade 2, number of patients: 5
  Diarrhea, Grade 1, number of patients: 5
  Diarrhea, Grade 3, number of patients: 1
  Dizziness, Grade 1, number of patients: 8
  Dysgeusia, Grade 1, number of patients: 3
  Edema, Grade 1, number of patients: 4
  Fatigue, Grade 1, number of patients: 14
  Fever, Grade 1, number of patients: 4
  Hemolysis, Grade 2, number of patients: 1
  Hemolysis, Grade 4, number of patients: 1
  Infection, Grade 2, number of patients: 1
  Infection, Grade 3, number of patients: 2
  Insomnia, Grade 1, number of patients: 5
  Leukopenia, Grade 2, number of patients: 1
  Leukopenia, Grade 3, number of patients: 1
  Myalgia, Grade 1, number of patients: 5
  Myalgia, Grade 2, number of patients: 1
  Nausea, Grade 1, number of patients: 9
  Nausea, Grade 2, number of patients: 1
  Neutropenia, Grade 1, number of patients: 1
  Neutropenia, Grade 2, number of patients: 2
  Neutropenia, Grade 3, number of patients: 2
  Neutropenia, Grade 4, number of patients: 3
  Pleural effusion, Grade 1, number of patients: 2
  Pleural effusion, Grade 3, number of patients: 1
  Pruritus, Grade 1, number of patients: 4
  Pruritus, Grade 2, number of patients: 1
  Rash/desquamation, Grade 1, number of patients: 7
  Rash/desquamation, Grade 2, number of patients: 3
  Supraventricular arrythmia, Grade 4, number of patients: 1
  Thrombocytopenia, Grade 1, number of patients: 3
  Thrombocytopenia, Grade 3, number of patients: 2
[2]; intermittent doses, 7 out of 30 patients
  patients with dose reductions: 23%
[2]; intermittent dosing schedule, 21 days on, 7 days off
  dose up to which lenalidomide was well tolerated: up to 35 mg/day

Source: paper PMC2808857 (Journal of clinical pharmacology, 2009)
